ATG4B inh: blocks human ATG4B protease cleavage of LC3 substrate; Q9Y4P1; ATG4B cleavage of LC3-PLA2, NBD-HPC fluorescence, 1 h; inhibition, % at 8.33 µM; 0.51% of 340,000 active; AID 504462
SENP1 inh: inhibitors of human SENP1 SUMO protease catalytic domain | Q9P0U3 | AID 624204 | recombinant SENP1 catalytic domain, CyPet-SUMO1-YPet FRET cleavage | inhibition, % at 10 µM | 0.21% of 360,000 active;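 active = inhibition at least 30% at 10 µM, raw YFP signal under a set limit, fluorescence ratio 0.5 to 1.5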;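 also: 0% = enzyme with DMSO and 100% = no enzyme wells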
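Compound: 10 µM single point, 0.5% DMSO; Test system: hSENP1 catalytic domain, recombinant; Timing: 50 min reaction at room temperature; Technique: FRET, CFP and YFP emission; Control set: no-enzyme wells low, DMSO-plus-enzyme wells high control.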
HNF4A DNA FP: change in binding of human HNF4 alpha to DNA; 0.3% of 360,000 active; AID 1224865; HNF4a-FITC DNA binding, fluorescence polarization, 1 h; activity change, % at 10 µM; P41235; in the data active = activity change above about 30%, passing the limit was not always enough
TPT1 inh: blocks Candida albicans tRNA 2'-phosphotransferase. 0.81% of 300,000 active. AID 1962. recombinant caTPT1, FP RNA substrate dephosphorylation. inhibition, % at 5 µM;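 active = inhibition above the mean of all tested compounds plus 3 SD, set per screening campaign, cut at about 24% in these data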;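 also: plate controls were DMSO alone for no effect and ferristatin control at 100 nM for full effect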
CSN deneddyl inh: CSN deneddylation inhibition; AID 651999; Purified CSN, SCF-Nedd8-OG deneddylation, fluorescence polarization; 0.38% of 360,000 active; Q92905; inhibition, % at 12.5 µM;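 active = pattern-corrected inhibition above about 35%, with an unprinted fluorescence ratio check between 0.5 and 1.5, limit read from the data, passing the limit was not always enough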;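 also: 0% = enzyme with substrate and 100% = substrate without enzyme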
Target sequence (Q92905 whole entry, looked up, one chain of several): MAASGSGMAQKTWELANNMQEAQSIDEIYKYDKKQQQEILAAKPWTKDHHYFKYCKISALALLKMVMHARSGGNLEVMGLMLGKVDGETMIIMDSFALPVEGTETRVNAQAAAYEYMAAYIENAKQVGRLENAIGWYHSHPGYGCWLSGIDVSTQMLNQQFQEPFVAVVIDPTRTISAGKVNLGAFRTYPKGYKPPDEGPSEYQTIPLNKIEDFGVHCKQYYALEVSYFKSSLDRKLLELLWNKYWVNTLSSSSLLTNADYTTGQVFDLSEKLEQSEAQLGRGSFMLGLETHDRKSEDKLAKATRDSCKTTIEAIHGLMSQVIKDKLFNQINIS
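Material: purified human Csn5 enzyme expressed in HEK293T cells / Medium: Tris buffer pH 7.5, NaCl, DTT, Tween-20, trehalose, ovalbumin / Compound dosing: 12.5 µM single point / Schedule: 90 min incubation of compound, enzyme and substrate at room temperature / Signal: fluorescence polarization of the substrate / Control set: no-enzyme wells high, enzyme-with-substrate wells low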
Rpn11 block: Rpn11 (human) deubiquitinase inhibition; human 26S proteasome, Ub4-pepOG fluorescence polarization; 20S core pre-blocked with epoxomicin; inhibition, % at 20 µM; 0.59% of 360,000 active; O00487;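 active = inhibition at 20 µM, scaled to each plate's controls, above about 33%, limit read from the data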
Target sequence (O00487 whole entry, looked up): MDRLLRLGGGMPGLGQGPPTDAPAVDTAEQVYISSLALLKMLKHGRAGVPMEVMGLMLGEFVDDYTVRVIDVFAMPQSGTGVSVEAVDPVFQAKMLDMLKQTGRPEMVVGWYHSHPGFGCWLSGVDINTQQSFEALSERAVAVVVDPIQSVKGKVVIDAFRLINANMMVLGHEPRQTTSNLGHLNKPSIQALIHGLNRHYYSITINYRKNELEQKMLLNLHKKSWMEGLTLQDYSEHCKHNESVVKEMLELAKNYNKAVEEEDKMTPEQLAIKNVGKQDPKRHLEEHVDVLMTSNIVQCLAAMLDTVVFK
Rpn11 confirm: Rpn11 inhibition confirmation, single concentration; purified human 26S proteasome, Ub4-pepOG fluorescence polarization; proteasome pretreated with epoxomicin; inhibition, % at 20 µM; shares compounds with Rpn11 block; 29% of 1,900 active
MMP-2 inh: counter-screen for RPN11 inhibitors: inhibition of human MMP-2; recombinant MMP-2, FRET peptide cleavage fluorescence; shares compounds with Rpn11 block; 4% of 1,900 active; inhibition, % at 20 µM; AID 602330;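 also: human MMP-2 activated beforehand with APMA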
Thrombin FP: counter-screen for RPN11 inhibitors: inhibition of bovine thrombin. bovine thrombin cleavage of Ub4-pepOG, fluorescence polarization. shares compounds with Rpn11 block. AID 602333. 13% of 1,900 active. inhibition, % at 20 µM;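 active = mean inhibition at least 40% at 20 µM, or signal 3 deviations below plate average, so some actives read negative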;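 also: plate controls were thrombin with DMSO for no effect and buffer wells lacking thrombin for full effect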
* marks the source's active call; other numbers are inactive results. The list is not random: actives were taken first. Their share in the collection is about 2%. Rule as the data show it, unless noted: active = inhibition above about 40%; inactive = the rest.

For COC(=O)c1sc(N2C(=O)C(O)=C(C(=O)c3ccc(C)o3)C2c2ccc(F)cc2)nc1C (stereo not given) the results were ATG4B inh -4, SENP1 inh -52, HNF4A DNA FP 16, TPT1 inh 26*, CSN deneddyl inh 30, Rpn11 block 54*, Rpn11 confirm 16, MMP-2 inh 14 and Thrombin FP -3.
Screening Cc1ccccc1CC(=O)Nc1ccc(C(=O)N2CCCC2)cc1 returned ATG4B inh -3, SENP1 inh 2, HNF4A DNA FP 13, TPT1 inh -5, CSN deneddyl inh 0, Rpn11 block 39*, Rpn11 confirm 3, MMP-2 inh -28 and Thrombin FP -12.
Screening Cc1cc(C)cc(NC(=O)/C(C#N)=C/c2cn(CC(=O)NCc3ccco3)c3ccccc23)c1 returned ATG4B inh -2, SENP1 inh -25, HNF4A DNA FP -1, TPT1 inh 2, CSN deneddyl inh -5 and Rpn11 block 12.
For Cc1nonc1CN(C)C(=O)c1ccc(OC2CCN(C(=O)c3cccnc3)CC2)cc1 the results were ATG4B inh 11, SENP1 inh 3, HNF4A DNA FP 3, TPT1 inh 0, CSN deneddyl inh -3 and Rpn11 block -5.
For CC(C)(CNC(=O)C1CCN(S(=O)(=O)c2cc([N+](=O)[O-])ccc2Cl)CC1)N1CCOCC1 the results were ATG4B inh 5, SENP1 inh 0, HNF4A DNA FP 0, CSN deneddyl inh 4 and Rpn11 block 7.
For CC(C)C[C@@H](CN)NC(=O)c1nc[nH]c1C(=O)N[C@@H](CC(C)C)C(=O)CNC[C@H](C)NC(=O)c1nc[nH]c1C(=O)N[C@@H](CC(C)C)C(=O)O the results were SENP1 inh -1, HNF4A DNA FP 3, CSN deneddyl inh 1 and Rpn11 block -3.
`N=c1c(S(=O)(=O)c2ccccc2)cc2c(=O)n3ccccc3nc2n1C1CCCC1` gave ATG4B inh -1, SENP1 inh -29, HNF4A DNA FP 12, TPT1 inh 6, CSN deneddyl inh 8, Rpn11 block 78*, Rpn11 confirm -13, MMP-2 inh -44 and Thrombin FP -13.
COc1ccc(-c2cc(-c3ccc(C)cc3)nc(SCc3nnc(-c4ccccc4)o3)c2C#N)cc1OC was read as ATG4B inh -8, SENP1 inh -1, HNF4A DNA FP 11, TPT1 inh 1, CSN deneddyl inh 18, Rpn11 block 122*, Rpn11 confirm -4, MMP-2 inh -21 and Thrombin FP -8.
COc1ccc(C2=NN(C(=O)COC(=O)c3ccc(NC(=O)CC#N)cc3)C(c3ccco3)C2)cc1 (stereo not given) was read as ATG4B inh -18, SENP1 inh -27, HNF4A DNA FP 125 and CSN deneddyl inh 130.
`COc1cccc(CN2c3ccc(Br)cc3C(=O)CS2(=O)=O)c1` gave ATG4B inh 3, SENP1 inh 1, HNF4A DNA FP 2, CSN deneddyl inh 2, Rpn11 block 94*, Rpn11 confirm -5, MMP-2 inh -25 and Thrombin FP -10.
Screening Cc1ccc(Cc2c(-c3ccco3)nc3c4ccccc4ccn23)cc1 returned SENP1 inh -21, HNF4A DNA FP 18, CSN deneddyl inh 22, Rpn11 block 44*, Rpn11 confirm 35, MMP-2 inh 40* and Thrombin FP -8.
Screening CCCc1nc2c3ccccc3ccn2c1Cc1ccc(C)cc1 returned SENP1 inh -16, HNF4A DNA FP 8, CSN deneddyl inh 11, Rpn11 block 43*, Rpn11 confirm 35, MMP-2 inh 25 and Thrombin FP 19.
For C=CCn1c(C#N)c(N)sc1=N the results were ATG4B inh 3, SENP1 inh -22, HNF4A DNA FP 19, TPT1 inh 11, CSN deneddyl inh 3, Rpn11 block 45*, Rpn11 confirm 5, MMP-2 inh -33 and Thrombin FP -14.
`Cc1c(C(=O)O)sc(S(=O)(=O)N2CCN(C(=O)CCc3ccccc3)CC2)c1C(=O)O` gave ATG4B inh -5, SENP1 inh 2, HNF4A DNA FP -2, CSN deneddyl inh 1 and Rpn11 block -10.
CCOC(=O)c1cc2c(c(CSc3nc4ccccc4c(=O)n3Cc3ccco3)c1)OCOC2 was read as ATG4B inh 2, SENP1 inh 2, HNF4A DNA FP -11, TPT1 inh 3, CSN deneddyl inh 17, Rpn11 block 52*, Rpn11 confirm 12, MMP-2 inh 4 and Thrombin FP 1.
For CCCCn1nnnc1C1(C)CCC(=O)N1CCc1ccccc1F (stereo not given) the results were SENP1 inh -1, HNF4A DNA FP 2 and CSN deneddyl inh -1.
`O=C(Cc1cccs1)N(Cc1cccs1)C1(C(=O)NC2CCCC2)CCCCC1` gave ATG4B inh -11, SENP1 inh 0, HNF4A DNA FP 0, TPT1 inh -2, CSN deneddyl inh -3, Rpn11 block 136*, Rpn11 confirm 2, MMP-2 inh -6 and Thrombin FP 6.
`O=C(N/N=C/c1cc([N+](=O)[O-])ccc1Cl)c1ccc2nc[nH]c2c1` gave ATG4B inh -7, SENP1 inh -2, HNF4A DNA FP 2, TPT1 inh 1, CSN deneddyl inh 8, Rpn11 block 69*, Rpn11 confirm 22, MMP-2 inh -7 and Thrombin FP 2.
For Cc1ccc(N(CC(=O)NCCSCc2ccco2)S(=O)(=O)c2ccc(C)cc2)cc1 the results were ATG4B inh -7, SENP1 inh -2, HNF4A DNA FP 30, TPT1 inh 0, CSN deneddyl inh 1, Rpn11 block 53*, Rpn11 confirm 21, MMP-2 inh 15 and Thrombin FP 8.
`COc1cc2nc(N3CCN(c4cc(C)ccc4C)CC3)nc(N)c2cc1OC` gave ATG4B inh 6, SENP1 inh 2, HNF4A DNA FP 3, TPT1 inh -4, CSN deneddyl inh 1 and Rpn11 block -6.
For COc1ccc2cc(/C=C/C(=O)c3ccco3)c(Cl)nc2c1 the results were TPT1 inh 17.

Source: PubChem BioAssay (several laboratories)
